Measured values from ChEMBL document CHEMBL4038328, “Structure-Guided Optimization of HIV Integrase Strand Transfer Inhibitors” (J Med Chem, 2017).

Key:
[1] = system: Human immunodeficiency virus 1; assay: Antiviral activity against VSV-G pseudotyped HIV1 harboring integrase E92Q mutant infected in HOS cells pretreated […] for 3 hrs followed by viral infection measured after 48 hrs by luciferase reporter gene assay; format: functional, cell-based; conditions: Human immunodeficiency virus 1, HOS
In short: (§1)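 Single-round luciferase HIV-1 vector (pNLNgoMIVR−ΔLUC carrying WT or mutant IN) was pseudotyped with VSV-g by calcium phosphate co-transfection of 293 cells, and supernatant was harvested after 48 h. HOS cells were seeded at 4000/well in DMEM with 5% FBS and 5% newborn calf serum. They were pretreated 3 h at 37 °C with 5–0.0001 μM (11 serial dilutions), then infected for 48 h. Luminescence was normalized to untreated cells, and EC50 came from nonlinear regression.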

[2] = Inhibition of HIV1 integrase 3' processing activity using 5'-end 32P labeled DNA substrate measured after 2 hrs by PAGE based phosphor imaging method; set-up: species or system Human immunodeficiency virus 1
In short: (§2)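 Gel-based assay, Mg2+ cofactor: 400 nM integrase with 20 nM DNA substrate 5′-32P-labeled on transferred strand in 50 mM MOPS pH 7.2, 7.5 mM MgCl2, 14 mM 2-mercaptoethanol, inhibitor or DMSO; 2 h at 37 °C. Stopped with formamide/SDS loading buffer; products resolved on 16% denaturing polyacrylamide gels, quantified by phosphorimaging.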

[3] = system: Human immunodeficiency virus 1; assay: Antiviral activity against VSV-G pseudotyped HIV1 harboring integrase G118R mutant infected in HOS cells pretreated […] for 3 hrs followed by viral infection measured after 48 hrs by luciferase reporter gene assay; format: functional, cell-based; conditions: Human immunodeficiency virus 1, HOS; in short: as §1
[4] = system: Human immunodeficiency virus 1; assay: Antiviral activity against VSV-G pseudotyped HIV1 harboring integrase T66I mutant infected in HOS cells pretreated […] for 3 hrs followed by viral infection measured after 48 hrs by luciferase reporter gene assay relative to dolutegravir; format: functional
[5] = system: Human immunodeficiency virus 1; assay: Selectivity ratio of EC50 for VSV-G pseudotyped HIV1 harboring integrase G118R mutant infected in HOS cells to EC50 for VSV-G pseudotyped HIV1 harboring wild-type integrase infected in HOS cells; format: functional
In short: (§3)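 Fold change is the EC50 against the mutant-IN vector divided by the EC50 against the WT-IN vector. Both come from the single-round luciferase infectivity assay in HOS cells, with a 3 h compound pretreatment followed by 48 h infection.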

[6] = system: Human immunodeficiency virus 1; assay: Antiviral activity against VSV-G pseudotyped HIV1 harboring integrase R263K mutant infected in HOS cells pretreated […] for 3 hrs followed by viral infection measured after 48 hrs by luciferase reporter gene assay relative to dolutegravir; format: functional
[7] = system: Human immunodeficiency virus 1; assay: Antiviral activity against VSV-G pseudotyped HIV1 harboring integrase N155H mutant infected in HOS cells pretreated […] for 3 hrs followed by viral infection measured after 48 hrs by luciferase reporter gene assay; format: functional, cell-based; conditions: Human immunodeficiency virus 1, HOS; in short: as §1
[8] = system: Human immunodeficiency virus 1; assay: Selectivity ratio of EC50 for VSV-G pseudotyped HIV1 harboring integrase N155H mutant infected in HOS cells to EC50 for VSV-G pseudotyped HIV1 harboring wild-type integrase infected in HOS cells; format: functional; in short: as §3
[9] = system: Human immunodeficiency virus 1; assay: Selectivity ratio of EC50 for VSV-G pseudotyped HIV1 harboring integrase H51Y/R263K double mutant infected in HOS cells to EC50 for VSV-G pseudotyped HIV1 harboring wild-type integrase infected in HOS cells; format: functional; in short: as §3
[10] = system: Human immunodeficiency virus 1; assay: Antiviral activity against VSV-G pseudotyped HIV1 harboring integrase Y143R mutant infected in HOS cells pretreated […] for 3 hrs followed by viral infection measured after 48 hrs by luciferase reporter gene assay relative to dolutegravir; format: functional
[11] = system: Human immunodeficiency virus 1; assay: Selectivity ratio of EC50 for VSV-G pseudotyped HIV1 harboring integrase R263K mutant infected in HOS cells to EC50 for VSV-G pseudotyped HIV1 harboring wild-type integrase infected in HOS cells; format: functional; in short: as §3
[12] = system: Human immunodeficiency virus 1; assay: Antiviral activity against VSV-G pseudotyped HIV1 harboring integrase T66I mutant infected in HOS cells pretreated […] for 3 hrs followed by viral infection measured after 48 hrs by luciferase reporter gene assay; format: functional, cell-based; conditions: Human immunodeficiency virus 1, HOS; in short: as §1
[13] = system: Human immunodeficiency virus 1; assay: Antiviral activity against VSV-G pseudotyped HIV1 harboring integrase G118R mutant infected in HOS cells pretreated […] for 3 hrs followed by viral infection measured after 48 hrs by luciferase reporter gene assay relative to dolutegravir; format: functional
[14] = system: Human immunodeficiency virus 1; assay: Antiviral activity against VSV-G pseudotyped HIV1 harboring integrase H51Y mutant infected in HOS cells pretreated […] for 3 hrs followed by viral infection measured after 48 hrs by luciferase reporter gene assay relative to dolutegravir; format: functional
[15] = Inhibition of HIV1 integrase strand transfer activity using 5'-end 32P labeled DNA substrate measured after 2 hrs by PAGE based phosphor imaging method; set-up: species or system Human immunodeficiency virus 1; in short: as §2
[16] = system: Human immunodeficiency virus 1; assay: Antiviral activity against VSV-G pseudotyped HIV1 harboring integrase E92Q mutant infected in HOS cells pretreated […] for 3 hrs followed by viral infection measured after 48 hrs by luciferase reporter gene assay relative to dolutegravir; format: functional
[17] = system: Human immunodeficiency virus 1; assay: Selectivity ratio of EC50 for VSV-G pseudotyped HIV1 harboring integrase T66I mutant infected in HOS cells to EC50 for VSV-G pseudotyped HIV1 harboring wild-type integrase infected in HOS cells; format: functional; in short: as §3
[18] = system: Human immunodeficiency virus 1; assay: Antiviral activity against VSV-G pseudotyped HIV1 harboring integrase G140S/Q148H double mutant infected in HOS cells pretreated […] for 3 hrs followed by viral infection measured after 48 hrs by luciferase reporter gene assay; format: functional, cell-based; conditions: Human immunodeficiency virus 1, HOS; in short: as §1
[19] = system: Human immunodeficiency virus 1; assay: Antiviral activity against VSV-G pseudotyped HIV1 harboring integrase G140S/Q148H double mutant infected in HOS cells pretreated […] for 3 hrs followed by viral infection measured after 48 hrs by luciferase reporter gene assay relative to dolutegravir; format: functional
[20] = system: Human immunodeficiency virus 1; assay: Selectivity ratio of EC50 for VSV-G pseudotyped HIV1 harboring integrase E92Q mutant infected in HOS cells to EC50 for VSV-G pseudotyped HIV1 harboring wild-type integrase infected in HOS cells; format: functional; in short: as §3
[21] = system: Human immunodeficiency virus 1; assay: Antiviral activity against VSV-G pseudotyped HIV1 harboring integrase Y143R mutant infected in HOS cells pretreated […] for 3 hrs followed by viral infection measured after 48 hrs by luciferase reporter gene assay; format: functional, cell-based; conditions: Human immunodeficiency virus 1, HOS; in short: as §1
[22] = system: Human immunodeficiency virus 1; assay: Antiviral activity against VSV-G pseudotyped HIV1 harboring wild-type integrase infected in HOS cells pretreated […] for 3 hrs followed by viral infection measured after 48 hrs by luciferase reporter gene assay relative to dolutegravir; format: functional
[23] = system: Human immunodeficiency virus 1; assay: Antiviral activity against VSV-G pseudotyped HIV1 harboring integrase H51Y mutant infected in HOS cells pretreated […] for 3 hrs followed by viral infection measured after 48 hrs by luciferase reporter gene assay; format: functional, cell-based; conditions: Human immunodeficiency virus 1, HOS; in short: as §1
[24] = system: Human immunodeficiency virus 1; assay: Antiviral activity against VSV-G pseudotyped HIV1 harboring integrase H51Y/R263K double mutant infected in HOS cells pretreated […] for 3 hrs followed by viral infection measured after 48 hrs by luciferase reporter gene assay relative to dolutegravir; format: functional
[25] = system: Human immunodeficiency virus 1; assay: Selectivity ratio of EC50 for VSV-G pseudotyped HIV1 harboring integrase H51Y mutant infected in HOS cells to EC50 for VSV-G pseudotyped HIV1 harboring wild-type integrase infected in HOS cells; format: functional; in short: as §3
[26] = system: Human immunodeficiency virus 1; assay: Selectivity ratio of EC50 for VSV-G pseudotyped HIV1 harboring integrase Y143R mutant infected in HOS cells to EC50 for VSV-G pseudotyped HIV1 harboring wild-type integrase infected in HOS cells; format: functional; in short: as §3
[27] = system: Human immunodeficiency virus 1; assay: Antiviral activity against VSV-G pseudotyped HIV1 harboring wild-type integrase infected in HOS cells pretreated […] for 3 hrs followed by viral infection measured after 48 hrs by luciferase reporter gene assay; format: functional, cell-based; conditions: Human immunodeficiency virus 1, HOS; in short: as §1
[28] = system: Human immunodeficiency virus 1; assay: Antiviral activity against VSV-G pseudotyped HIV1 harboring integrase R263K mutant infected in HOS cells pretreated […] for 3 hrs followed by viral infection measured after 48 hrs by luciferase reporter gene assay; format: functional, cell-based; conditions: Human immunodeficiency virus 1, HOS; in short: as §1
[29] = system: Human immunodeficiency virus 1; assay: Selectivity ratio of EC50 for VSV-G pseudotyped HIV1 harboring integrase G140S/Q148H mutant infected in HOS cells to EC50 for VSV-G pseudotyped HIV1 harboring wild-type integrase infected in HOS cells; format: functional; in short: as §3
[30] = system: Human immunodeficiency virus 1; assay: Antiviral activity against VSV-G pseudotyped HIV1 harboring integrase N155H mutant infected in HOS cells pretreated […] for 3 hrs followed by viral infection measured after 48 hrs by luciferase reporter gene assay relative to dolutegravir; format: functional
[31] = (§4) Cytotoxicity against HOS cells assessed as reduction in cell viability after 48 hrs by ATPLite luminescence assay; format: cell-based; conditions: human, HOS cells
In short: (§5)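 HOS cells seeded at 4000 per well the day before, exposed to compounds over 250 to 0.05 μM at 37 °C for 48 h. ATP measured by luminescence after lysis and 20 min signal development at room temperature.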

[32] = system: Human immunodeficiency virus 1; assay: Antiviral activity against VSV-G pseudotyped HIV1 harboring integrase H51Y/R263K double mutant infected in HOS cells pretreated […] for 3 hrs followed by viral infection measured after 48 hrs by luciferase reporter gene assay; format: functional, cell-based; conditions: Human immunodeficiency virus 1, HOS; in short: as §1
[33] = system: HOS; assay: as §4; format: cell-based; conditions: human, hos, 48 h; in short: as §5

Row | Structure (SMILES) | EC50 [1] | IC50 [2] | EC50 [3] | Ratio EC50 [5] | Ratio EC50 [8] | Ratio EC50 [9] | Ratio EC50 [11] | EC50 [12] | IC50 [15] | Ratio EC50 [17] | EC50 [18] | Ratio EC50 [20] | EC50 [21] | EC50 [23] | Ratio EC50 [25] | Ratio EC50 [26] | EC50 [27] | EC50 [28] | Ratio EC50 [29] | EC50 [32] | other results
1 | Nc1c(C(=O)NCc2ccc(F)cc2F)c(=O)n(O)c2ncc(CCCCCO)cc12 | 3.8 nM | 8200 nM | 5.3 nM | 4 | 2 | 2 | 2 | 0.93 nM | 2.7 nM | 0.7 | 9.4 nM | 3 | 3 nM | 3.8 nM | 3 | 2 | 1.3 nM | 2.6 nM | 7 | 2.6 nM | fold change (FC) [4]: 1.03; fold change (FC) [6]: 0.24; EC50 [7]: 2.4 nM; fold change (FC) [10]: 0.71; fold change (FC) [13]: 0.41; fold change (FC) [14]: 1.19; fold change (FC) [16]: 1.65; fold change (FC) [19]: 1.62; fold change (FC) [22]: 0.81; fold change (FC) [24]: 0.16; fold change (FC) [30]: 0.67; CC50 at 48 h [31]: > 250000 nM
2 | COC(=O)CCc1cnc2c(c1)c(N)c(C(=O)NCc1ccc(F)cc1F)c(=O)n2O | 2 nM | 2900 nM | 4.8 nM | 7 | 3 | 3 | 0.7 | 0.53 nM | 3.1 nM | 0.8 | 5.3 nM | 3 | 0.67 nM | 0.63 nM | 0.9 | 1 | 0.67 nM | 0.5 nM | 8 | 2.4 nM | fold change (FC) [4]: 0.59; fold change (FC) [6]: 0.05; fold change (FC) [10]: 0.16; fold change (FC) [13]: 0.37; fold change (FC) [14]: 0.2; fold change (FC) [16]: 0.87; fold change (FC) [19]: 0.91; fold change (FC) [22]: 0.42; fold change (FC) [24]: 0.15; fold change (FC) [30]: 0.64; CC50 [33]: > 250000 nM
3 | O=C(NCc1ccc(F)cc1F)c1c(NCCO)c2cc(CCCCCO)cnc2n(O)c1=O | 6.5 nM | 4000 nM | 24 nM | 2 | 1 | 2 | 1 | 1.9 nM | 2.5 nM | 0.1 | 16 nM | 0.5 | 12 nM | 11 nM | 0.8 | 0.9 | 13 nM | 18 nM | 1 | 31 nM | EC50 [7]: 15 nM; CC50 [33]: > 250000 nM
